Reference: ChEMBL document CHEMBL1124012, “Synthesis of sulfur-containing analogues of bestatin. Inhibition of aminopeptidases by alpha-thiolbestatin analogues” (J Med Chem, 1988)

What was measured:
Cytosol aminopeptidase = Cytosol aminopeptidase (Homo sapiens, UniProt P28838); test: Inhibitory activity against Leucine aminopeptidase; parameters: species or system Streptomyces olivoreticuli
Procedure, shortened: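 Cytosolic leucine aminopeptidase, converted to Zn/Mg form by 4 h at 37 °C in 10 mM HEPES pH 8.0 with 5 mM MgSO4 and 1 M KCl. Assayed at 25 °C in 0.1 M Tris pH 8.5 with 5 mM MgCl2, enzyme 5 nM (1 nM for very tight binders).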

Aminopeptidase N = biological target: T1, Aminopeptidase N (Sus scrofa, UniProt P15145); test: Inhibitory activity against Aminopeptidase M
T1 sequence (P15145 whole entry): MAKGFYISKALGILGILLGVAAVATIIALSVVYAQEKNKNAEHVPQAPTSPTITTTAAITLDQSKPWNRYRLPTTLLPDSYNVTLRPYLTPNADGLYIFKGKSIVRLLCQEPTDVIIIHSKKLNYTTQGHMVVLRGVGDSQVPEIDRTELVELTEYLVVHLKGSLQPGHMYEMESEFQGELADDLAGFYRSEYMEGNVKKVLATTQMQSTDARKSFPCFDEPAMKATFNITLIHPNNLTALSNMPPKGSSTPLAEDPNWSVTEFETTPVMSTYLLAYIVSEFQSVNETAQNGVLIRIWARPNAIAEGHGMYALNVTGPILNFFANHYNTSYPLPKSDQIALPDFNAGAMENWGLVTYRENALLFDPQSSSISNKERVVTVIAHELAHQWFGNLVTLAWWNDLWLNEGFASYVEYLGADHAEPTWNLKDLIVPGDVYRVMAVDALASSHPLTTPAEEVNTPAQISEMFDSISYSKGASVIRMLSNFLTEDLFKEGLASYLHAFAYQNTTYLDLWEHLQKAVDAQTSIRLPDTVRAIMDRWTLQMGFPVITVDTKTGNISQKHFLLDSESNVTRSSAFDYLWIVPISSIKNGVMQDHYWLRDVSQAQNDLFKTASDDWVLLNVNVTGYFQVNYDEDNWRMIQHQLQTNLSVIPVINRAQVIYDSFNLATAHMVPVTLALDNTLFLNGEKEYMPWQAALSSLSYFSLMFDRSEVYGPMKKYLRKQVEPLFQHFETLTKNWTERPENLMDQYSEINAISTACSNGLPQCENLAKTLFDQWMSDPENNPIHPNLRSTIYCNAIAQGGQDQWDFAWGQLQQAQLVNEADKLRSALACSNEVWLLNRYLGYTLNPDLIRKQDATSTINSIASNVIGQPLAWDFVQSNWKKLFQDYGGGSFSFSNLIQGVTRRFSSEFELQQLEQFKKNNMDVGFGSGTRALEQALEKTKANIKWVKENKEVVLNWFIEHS

Aminopeptidase B = biological target: T2, Aminopeptidase B (Rattus norvegicus, UniProt O09175); test: Inhibitory activity against aminopeptidase B
T2 sequence (O09175 whole entry): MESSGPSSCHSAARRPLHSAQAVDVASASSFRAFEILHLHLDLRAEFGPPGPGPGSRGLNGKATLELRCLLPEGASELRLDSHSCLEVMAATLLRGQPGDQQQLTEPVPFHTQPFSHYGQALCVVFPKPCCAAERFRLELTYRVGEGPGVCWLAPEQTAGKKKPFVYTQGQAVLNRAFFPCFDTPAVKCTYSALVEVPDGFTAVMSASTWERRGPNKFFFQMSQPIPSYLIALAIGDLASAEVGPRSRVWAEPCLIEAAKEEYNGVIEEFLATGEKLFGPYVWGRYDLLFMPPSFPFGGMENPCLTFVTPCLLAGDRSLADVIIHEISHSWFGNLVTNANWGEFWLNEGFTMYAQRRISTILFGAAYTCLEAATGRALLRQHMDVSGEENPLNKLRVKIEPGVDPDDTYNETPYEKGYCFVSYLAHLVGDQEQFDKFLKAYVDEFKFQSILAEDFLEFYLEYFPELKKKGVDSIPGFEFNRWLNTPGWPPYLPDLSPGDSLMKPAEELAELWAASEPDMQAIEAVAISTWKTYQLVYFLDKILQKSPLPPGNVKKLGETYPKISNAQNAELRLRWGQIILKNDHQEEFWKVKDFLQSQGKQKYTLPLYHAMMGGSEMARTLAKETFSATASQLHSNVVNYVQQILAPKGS
Procedure, shortened: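 Aminopeptidase B at an estimated 4.6 nM, diluted 10-fold for tight binders, in 0.1 M PIPES pH 7.0 with 0.2 M NaCl and 1 mM DTT, 25 °C. Substrate was L-arginine p-nitroanilide, used near Km, with hydrolysis read at 405 nm. Where slow binding appeared, enzyme and inhibitor were preincubated 10–20 min before substrate was added.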

Cytosol aminopeptidase, sequence (P28838 whole entry): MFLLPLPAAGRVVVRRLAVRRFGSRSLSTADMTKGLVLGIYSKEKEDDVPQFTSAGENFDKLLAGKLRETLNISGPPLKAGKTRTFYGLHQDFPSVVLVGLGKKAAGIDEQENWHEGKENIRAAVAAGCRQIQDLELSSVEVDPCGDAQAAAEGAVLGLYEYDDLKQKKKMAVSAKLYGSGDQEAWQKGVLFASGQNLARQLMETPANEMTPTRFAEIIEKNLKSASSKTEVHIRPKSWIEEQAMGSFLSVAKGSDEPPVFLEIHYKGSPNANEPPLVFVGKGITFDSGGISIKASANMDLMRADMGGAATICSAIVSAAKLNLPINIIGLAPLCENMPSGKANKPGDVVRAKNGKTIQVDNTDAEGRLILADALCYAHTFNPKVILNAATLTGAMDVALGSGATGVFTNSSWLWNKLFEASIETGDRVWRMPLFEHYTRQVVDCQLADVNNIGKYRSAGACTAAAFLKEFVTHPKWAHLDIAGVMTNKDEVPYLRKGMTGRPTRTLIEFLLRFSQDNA

| Ki (Cytosol aminopeptidase) | Ki (Aminopeptidase N) | Ki (Aminopeptidase B) | SMILES |
| --- | --- | --- | --- |
| 1 µM | 9.1 µM | 0.0064 µM | CC(C)C[C@H](NC(=O)[C@@H](S)[C@H](N)Cc1ccccc1)C(=O)O [listing 1 of 2 here] |
| 0.55 µM | 4.4 µM | 0.0046 µM | CC(C)C[C@H](NC(=O)[C@@H](S)[C@H](N)Cc1ccccc1)C(=O)O [listing 2 of 2 here] |
| 0.51 µM | 20 µM | 39 µM | CC(C)CCNC(=O)[C@@H](O)[C@H](N)Cc1ccccc1 |
| 4.4 µM | 703 µM | > 1000 µM | CC(C)CC/N=C(\S)[C@@H](O)[C@H](N)Cc1ccccc1 |
| > 1000 µM | 0.11 µM | 0.00091 µM | NCCCC[C@@H](N)CS |
| 507 µM | 355 µM | > 200 µM | CC(C)C[C@H](N)C(C)O (some centres undefined) |
| 33 µM | 1000 µM | > 1000 µM | COC(=O)C(O)[C@H](N)Cc1ccccc1 (some centres undefined) |
| 0.33 µM | 40.3 µM | 2.4 µM | CC(C)C[C@H](/N=C(\S)[C@@H](O)[C@H](N)Cc1ccccc1)C(=O)O |
| – | – | 100 µM | NCCCC[C@@H](N)CO |
| 26 µM | 32 µM | 35.7 µM | CC(C)CCNC(=O)[C@H](S)[C@@H](N)Cc1ccccc1 |
| 16.7 µM | 4.9 µM | 4 µM | CC(C)CCNC(=O)[C@@H](S)[C@H](N)Cc1ccccc1 |
| 450 µM | 0.02 µM | 0.13 µM | CC(C)C[C@@H](N)CS |
| > 500 µM | 6 µM | 7 µM | CC(C)C[C@H](N)C(C)S (some centres undefined) |
| > 1000 µM | > 1000 µM | > 1000 µM | CC(C)C[C@@H](N)CO |
| – | – | 0.06 µM | CC(C)C[C@H](NC(=O)[C@@H](O)[C@H](N)Cc1ccccc1)C(=O)O [UBENIMEX] |

| SMILES | Ki (Cytosol aminopeptidase) | Ki (Aminopeptidase N) | Ki (Aminopeptidase B) |
| --- | --- | --- | --- |
| COC(=O)C(S)[C@H](N)Cc1ccccc1 (some centres undefined) | 300 µM | 307 µM | 159 µM |
